Measurements from ChEMBL document CHEMBL4145612, “Phenolic Constituents Isolated from the Twigs of Cinnamomum cassia and Their Potential Neuroprotective Effects” (J Nat Prod, 2018).

The molecules below were run on SH-SY5Y (assay: Neuroprotective activity against tunicamycin-induced cell death in human SH-SY5Y cells pretreated for 6 hrs followed by tunicamycin addition measured after 48 hrs by MTT assay).
Format: functional, cell-based
How it was run: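 SH-SY5Y cells grown in DMEM/High Glucose:F12 (1:1) with 10% FBS at 37 °C, 5% CO2, seeded 4 × 10^3/well and left 12 h. Compounds given at 25, 50 and 100 μM for 6 h, then tunicamycin added for 48 h. Medium replaced; MTT 0.5 mg/mL final, 4 h at 37 °C; absorbance 570 nm. Salubrinal 40 μM as positive control; three independent experiments, means ± SEM; EC50 derived.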
For `C=CCc1cc(O)c(-c2c(OC)cc([C@@H]3OO[C@@H]3CO)cc2OC)c(OC)c1`, the Activity was “Dose-dependent effect” and the EC50 was 21 to 75 µM.
In the case of `C=CCc1cc(O)c(-c2c(OC)cc([C@H]3OO[C@H]3CO)cc2OC)c(OC)c1`, the Activity is reported as “Dose-dependent effect” and the EC50 is reported as 21 to 75 µM.
`COc1ccc([C@@H]2C(=O)OC[C@H]2c2ccc3c(c2)OCO3)cc1` was tested, and the Activity was “Dose-dependent effect” and the EC50 was 21 to 75 µM.
In the case of `OC[C@H]1O[C@@H](OC/C=C/c2ccccc2)[C@H](O)[C@@H](O)[C@@H]1O`, the Activity is reported as “Dose-dependent effect” and the EC50 is reported as 21 to 75 µM.
In the case of `O=C1OC[C@@H](c2ccc(O)c(O)c2)[C@@H]1c1ccc(O)cc1`, the Activity is reported as “Dose-dependent effect” and the EC50 is reported as 21 to 75 µM.
`O=C(CCc1ccccc1)OC/C=C/c1ccccc1` was tested, and the Activity was “Dose-dependent effect” and the EC50 was 21 to 75 µM.
With `COc1ccc([C@@H]2C(=O)OC[C@H]2c2ccc(O)c(OC)c2)cc1` the Activity was “Dose-dependent effect” and the EC50 was 21 to 75 µM.
`COc1cc([C@H](OC)[C@@H]2CO[C@@H](c3cc(OC)c(O)c(OC)c3)[C@@H]2COC(C)=O)cc(OC)c1O` was tested, and the Activity was “Dose-dependent effect” and the EC50 was 21 to 75 µM.
